# Key:
# PKA-Cα = assay: 32P phosphorylation; format: biochemical; conditions: PKA-Cα 20 nM, pH 7.5; n = 3
# How it was run: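 Substrate was His-tagged human smAKAP (wild type, or S66D with PKA-Cα) at 10 μM. It was incubated with 20 nM recombinant kinase in 50 mM MOPS pH 7.5 containing 10 mM MgCl2, 200 μM ATP and [32P]ATP. Aliquots were quenched in 30% acetic acid at 0, 5, 10 and 15 min. Results are means ± SD of 3 independent experiments.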
# PKA-RIβ = assay: Confocal colocalization with PKA-RIβ-mKO2 in HeLa cells; format: cell-based; conditions: for localization of PKA-RIβ on co-transfection: phosphomimetic mutant + PKA-RIβ-mKO2
# How it was run: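 HeLa cells co-expressed GFP-tagged smAKAP (wild type, S66E or S66D) with mKO2-tagged PKA-RIα or RIβ. Cells were washed in ice-cold PBS, fixed in ice-cold 4% formaldehyde in PBS, washed twice and imaged by confocal microscopy through a 63× oil objective. Stimulated cells received calyculin A plus 8-CPT-cAMP and were imaged live.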
# PKA-RIα = assay: Confocal colocalization with PKA-RIα in HeLa cells; format: cell-based; conditions: phosphomimetic mutant + PKA-RIα-mKO2
Molecule,phosphorylation by PKA (PKA-Cα),localization of PKA-RIβ on co-transfection (PKA-RIβ),localization of PKA-RIα on co-transfection (PKA-RIα),"colocalization with PKA-RIβ-mKO2 (PKA-RIβ; transfected, confocal, unstimulated)"
"smAKAP-S66D: recombinant smAKAP with Ser66 mutated to an aspartic acid (protein, UniProt Q9BSF0 2-95, looked up, variant S66D) Small membrane A-kinase …: GCMKSKQTFPFPTIYEGEKQHESEEPFMPEERCLPRMASPVNVKEEVKEPPGTNTVILEYAHRLDQDILCDALQQWACNNIKYHDIPYIESEGP",no detectable levels of phosphorylation,–,–,–
"smAKAP-S66D-GFP: phosphomimetic mutant GFP fusion (protein, UniProt Q9BSF0 2-95, looked up, variant S66D, GFP fusion) Small membrane A-kinase …: GCMKSKQTFPFPTIYEGEKQHESEEPFMPEERCLPRMASPVNVKEEVKEPPGTNTVILEYAHRLDQDILCDALQQWACNNIKYHDIPYIESEGP",–,predominantly resided in the cytoplasm,predominantly resided in the cytoplasm,–
"smAKAP-S66E-GFP: phosphomimetic mutant GFP fusion (protein, UniProt Q9BSF0 2-95, looked up, variant S66E, GFP fusion) Small membrane A-kinase …: GCMKSKQTFPFPTIYEGEKQHESEEPFMPEERCLPRMASPVNVKEEVKEPPGTNTVILEYAHRLEQDILCDALQQWACNNIKYHDIPYIESEGP",–,predominantly resided in the cytoplasm,predominantly resided in the cytoplasm,no colocalization occurs
